Only a selection was taken, and hits are over-represented in it overall.
HCT116 bCat-KO = beta-catenin-lacking colon tumor cell growth suppression; HCT116 beta-catenin knockout viability, CellTiter-Glo, 60 h; active compounds read low; viability, % at 10 µM; hit rate 1.5% among 140,000;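 active = viability at or under a set limit, the compound median less 4 SD, cut at about 6% in these data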
HCT116 PTEN-null = suppresses growth of cells with PTEN deletion | HCT116 PTEN-null viability, CellTiter-Glo, 60 h; active compounds read low | viability, % at 10 µM | hit rate 1.2% among 140,000;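 active = viability at or below a set limit, 4 SD under the median of all tested compounds, cut at about 3.7% in these data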;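 also: PTEN knockout HCT116 line with beta catenin targeted HCT116 as companion control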
H69AR inhibit = growth inhibitors of human H69AR lung tumor cells; H69AR lung tumor viability, ATP luminescence, 72 h; active compounds read low; viability, % at 10 µM; hit rate 6% among 85,000;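 active = viability at or below 40%; inactive = viability above 40%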;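 also: multidrug resistant small cell line overexpressing MRP-1 efflux transporter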
HUVEC prolif 384 = blocks proliferation of human endothelial cells; viability, % at 10 µM (by protocol); HUVEC proliferation, CellTiter-Glo luminescence, 72 h; active compounds read low; hit rate 1.1% among 86,000;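 active = viability at or below 30%; inactive = viability above 30%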
Fibroblast inh = blocks proliferation of human lung fibroblasts. LL 47 human lung fibroblast viability, ATP luminescence; active compounds read low. viability, % at 10 µM. hit rate 1.1% among 85,000. AID 719;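 active = viability at or below 50% in the single dose screen; inactive = viability above 50%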;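 also: compound exposure lasted 72 h before the ATP readout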
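Test system: LL 47 human lung fibroblasts / Quantity: 1,150 cells in each well / Medium: IMEM growth medium with 15% fetal bovine serum / Incubation: 72 h compound exposure at 37 °C after overnight plating / Detection: CellTiter-Glo luminescence measuring cellular ATP / Read-out: % viability versus median cells-only luminescence / Benchmarks: cell-only wells, no compound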
A number is an active result; i = inactive; nt = not tested or not shown.

SMILES	HCT116 bCat-KO	HCT116 PTEN-null	H69AR inhibit	HUVEC prolif 384	Fibroblast inh
N#CC1=C(N)Oc2cc(O)ccc2C1c1ccncc1 (stereo not drawn)	i	i	i	i	i
Cc1nn(-c2ccccc2)c2sc(-c3n[nH]c(=S)o3)cc12	i	i	nt	nt	nt
COC(=O)c1ccc(NC(=O)COc2ccc(S(=O)(=O)N3CCCCC3)cc2)cc1	i	i	i	i	i
CCC(SC1=NCCS1)C(=O)Nc1ccc(S(N)(=O)=O)cc1 (stereo not drawn)	i	i	nt	nt	nt
CC(C)CCNC(=O)NC(=O)COC(=O)C1CCN(S(=O)(=O)c2ccccc2F)CC1	i	i	nt	nt	nt
Cc1ccc(OCc2nnc(SCC(=O)Nc3cccc4ccccc34)n2-c2ccccc2)cc1	i	i	18.3	i	4.2
CC(C)NC(=O)C(OC(=O)c1ccccc1)C(OC(=O)c1ccccc1)C(=O)O (stereo not drawn)	i	i	nt	nt	nt
CC1=C(C(=O)OCc2ccc3c(c2)OCO3)C(c2ccccc2OCc2ccccc2)NC(=O)N1 (stereo not drawn)	i	i	i	i	i
COc1nc(Nc2ccc(O)cc2)nc(OC(C(F)(F)F)C(F)(F)F)n1	i	i	i	i	i
O=C(COc1ccccc1)N1CCN(c2ncnc3c2cnn3-c2ccccc2)CC1	i	i	40	i	i
CC1Cc2ccccc2N1C(=O)CSc1nc2c(c(=O)n(C)c(=O)n2C)n1Cc1ccc(F)cc1 (stereo not drawn)	nt	nt	11.4	i	30.1
CCOC(=O)C(=Cc1cc(=O)c(OC)co1)C(=O)OCC	1.9	1.4	nt	nt	nt
Nc1nc(Cl)cc(N2CCOCC2)n1	i	i	nt	nt	nt
O=C(Nc1ccc(O)c(-c2nc3ccccc3s2)c1)c1cc(=O)c2ccccc2o1	i	i	nt	nt	nt
CCn1c(=O)cc(SCC(=O)NCc2ccco2)c2ccccc21	i	i	38.6	i	i
Nc1cc2nsnc2cc1Br	1.8	i	nt	nt	nt
CC(C)c1[nH]nc2c1C(c1cccs1)C(C#N)=C(N)O2 (stereo not drawn)	i	i	39.8	i	i
O=C(Cc1ccc(S(=O)(=O)N2CCCCC2)s1)Nc1cccc2ccccc12	i	i	nt	nt	nt
CS(=O)(=O)c1nc(-c2ccc(Br)cc2)cc(-c2ccccc2)c1C#N	1.6	2.1	1.2	20	1.9
Cc1ccc(C)n1NC(=O)c1ccccc1O	i	i	28.7	i	44.5
CCSC1(SCC)N=C(N)C2(C#N)C(c3ccc(OC)c(OC)c3OC)C12C#N (stereo not drawn)	i	i	2.1	i	i
COC(=O)C1=C(C)N=c2s/c(=C3\C(=O)Nc4ccccc43)c(=O)n2C1c1ccccc1 (stereo not drawn)	i	i	0.9	3.3	i
O=C(/C=C(\O)c1ccc(Cl)cc1)C(=O)NNC(=O)C(O)(c1ccccc1)c1ccccc1	i	i	24	i	i
O=C1c2[nH]nc(-c3ccccc3O)c2C(c2ccc(F)cc2)N1CC1CCCO1 (stereo not drawn)	i	i	i	i	i
CC(C)(C)c1ccc(S(=O)(=O)N2CCSC2)cc1	i	i	nt	nt	nt
SMILES	HCT116 bCat-KO	HCT116 PTEN-null	H69AR inhibit	HUVEC prolif 384	Fibroblast inh
C(=C\c1nc(N2CCCCCC2)c2ccccc2n1)/c1ccccc1	3.3	i	nt	nt	nt
O=[N+]([O-])c1ccc(/C=N/n2c(CO)nc3ccccc32)s1	i	i	nt	nt	nt
Cc1ccc(-n2c(=O)c3c4c(sc3n3c(C)nnc23)COC(C(C)C)C4)cc1 (stereo not drawn)	nt	nt	i	i	i
O=C(/C=C/c1ccco1)NC(=S)Nc1cc(-c2nc3ccccc3s2)ccc1Cl	2.6	1.6	nt	nt	nt
COC(=O)[C@@]1(Cc2ccc(OC)cc2)[C@@H]2[C@@H](CC(=O)[C@H]2CC(=O)C(=O)N(C)C)CN1C(=O)c1ccccc1	i	i	nt	nt	nt
O=C1NC(c2ccc3c(c2)OCO3)Nc2ccccc21 (stereo not drawn)	i	i	27.1	i	i
O=[N+]([O-])c1ccc(-c2cnc(SC(c3ccccc3)c3ccccc3)[nH]2)cc1	3.9	i	nt	nt	nt
Cc1cccc(C(=O)N[C@H](C(=O)OCC(=O)NC2CCS(=O)(=O)C2)C(C)C)c1 (stereo partly drawn)	i	i	nt	nt	nt
O=S(=O)(c1ccc(Cl)cc1)N1CCC(n2cnc3cc(C(F)(F)F)ccc32)CC1	nt	nt	34.8	i	i
O=C(Nc1ccccc1C(=O)NC(Cc1ccccc1)C(=O)NC1CCCCC1)c1ccccc1 (stereo not drawn)	i	i	nt	nt	nt
CCCCCCC(=O)Nc1ccc(C(=O)N/N=C/c2cccnc2)cc1	i	i	nt	nt	nt
Cc1cccnc1Nc1nc(-c2ccc(O)c(O)c2)cs1	i	i	28	i	i
Nc1ccc(C(=O)c2ccc3c(c2)OCCO3)cc1N	nt	nt	36	i	i
N#Cc1cc2sc3nc4ccccc4n3c2cc1C#N	i	i	i	i	i
Cn1c(C(=O)NCCN2CCOCC2)cc2c(=O)n(C)c3ccccc3c21	i	i	i	i	i
COc1ccc2cc(C(c3nnnn3C3CCCCC3)N3CCCCCC3)c3nnnn3c2c1 (stereo not drawn)	nt	nt	35	i	i
Cc1c(C(=O)NC2CCCc3ccccc32)oc2ccc(S(=O)(=O)N3CCCC3)cc12 (stereo not drawn)	i	i	35	i	i
Cc1nc2sc3c(c2c2nnc(SCC(=O)NCc4ccco4)n12)CCCC3	i	i	nt	nt	nt
Cc1cc2cc(CN(Cc3ccco3)C(=O)C3CCCCC3)c(=O)[nH]c2cc1C	i	i	16	i	i
Cc1cccc(C(=O)N2CCN(c3ncnc4c3cnn4-c3ccccc3)CC2)c1	i	i	i	i	i
CC1CCCc2sc3nc(N4CCN(CCO)CC4)n4ncnc4c3c21 (stereo not drawn)	i	i	15	i	i
Cc1nc(N2CCC3(CC2)OCCO3)c2nnn(Cc3ccccc3F)c2n1	i	i	35	i	i
O=S(=O)(/C=C/c1ccccc1)NCc1ccccc1Cl	i	i	nt	nt	nt
Cc1ccc(NC(=O)COC(=O)C2CC2C)c(S(=O)(=O)N2CCCCC2)c1 (stereo not drawn)	i	i	i	i	i
COc1cccc2sc(NC(=O)c3ccc(Br)s3)nc12	i	i	nt	nt	nt
SMILES	HCT116 bCat-KO	HCT116 PTEN-null	H69AR inhibit	HUVEC prolif 384	Fibroblast inh
Cc1ccc2[nH]c3c(c2c1)CCC3=O	i	i	i	i	i
CC(C)(C)C1CCc2c(C(=O)NNC(=O)CCCC(=O)O)csc2C1 (stereo not drawn)	i	i	nt	nt	nt
CN1CCN(Cc2ccc(OCc3ccccc3)cc2)CC1	i	i	i	i	nt
Cc1ccc(C(C)C)c(OCC(=O)Nc2ccc3c(c2)nc(CN2CCCC2)n3C)c1	3.4	2.5	i	25.3	i
CCCCCCOC(=O)C(C#N)c1nc2ccccc2nc1N1CCN(CC)CC1 (stereo not drawn)	i	i	i	4.3	i
N=c1nc(N)nc2n1NC(c1ccc(F)cc1)=CS2	i	i	i	30	i
O=C(O)c1cnn(-c2ccccc2)c1-c1ccccc1	i	i	i	i	i
O=C(CSCc1ccc(Cl)cc1Cl)Nc1nccs1	i	i	nt	nt	nt
c1ccc(CCc2ccccc2-c2nc(-c3ccccn3)no2)cc1	i	i	34	i	i
C=C(C)C1Cc2c(C)nn(-c3nc(C)cc(C)n3)c2C1 (stereo not drawn)	i	i	3.2	i	i
CCCCN(CC)S(=O)(=O)c1ccc(C(=O)Nc2nnc(-c3cccs3)o2)cc1	i	i	35	5.0	i
Cc1cc2cc(CN(C(=O)C3CC3)C3CCCC3)c3nnnn3c2cc1C	i	i	i	i	i
